In ChEMBL document CHEMBL1137655, “Isoxyl activation is required for bacteriostatic activity against Mycobacterium tuberculosis” (2007):
Activity calls are given as the source filed them. The calls are words filed in the database; no cut-off is given here.

Experiments:
Assay type in all cases: functional, organism-based
Conditions in all cases: Mycobacterium bovis BCG str. Pasteur 1173P2
[1] = test system: Mycobacterium tuberculosis variant bovis; test: Inhibition of mycolic acid synthesis in Mycobacterium bovis BCG Pasteur 1173P2 sonicates assessed as inhibition of alphamycolates production using partially purified EthA as cofactor by autoradiography
How it was run: (§1)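 BCG sonicate (3 mg protein) with 1 μCi [1,2-14C]acetate, ISO 0, 2 or 5 μg/ml final, ±purified EthA (up to 10 μg), 25 mM Tris-HCl pH 7.5; 10 min ice, 2 h 37°C; mycolic acid methyl esters by TLC (hexane:ethyl acetate 95:5) and autoradiography.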

[2] = test system: Mycobacterium tuberculosis variant bovis; test: Inhibition of mycolic acid synthesis in Mycobacterium bovis BCG Pasteur 1173P2 sonicates assessed as inhibition of ketomycolates production using partially purified EthA as cofactor by autoradiography; how it was run: as §1
[3] = test system: Mycobacterium tuberculosis variant bovis; test: Inhibition of mycolic acid synthesis in Mycobacterium bovis BCG Pasteur 1173P2 sonicates assessed as inhibition of ketomycolates production by autoradiography; how it was run: as §1
[4] = test system: Mycobacterium tuberculosis variant bovis; test: Inhibition of mycolic acid synthesis in Mycobacterium bovis BCG Pasteur 1173P2 sonicates assessed as inhibition of alphamycolates production by autoradiography; how it was run: as §1

CC(C)CCOc1ccc(NC(=S)Nc2ccc(OCCC(C)C)cc2)cc1 [TIOCARLIDE]
Activity [1]: inactive | Activity [2]: inactive | Activity [3]: Active | Activity [4]: Active
